Bioassay records deposited in PubChem BioAssay by several laboratories.
Compounds with a hit are over-represented: about 0.86% of the library has one in this group of screens.
TNAP inh hiacc: TNAP (human) inhibition, high acceptor; 0.03% of 200,000 active; purified TNAP, CDP-star luminescence, 1 M DEA; P05186; inhibition, % at 20 µM;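 active = over 50% inhibition of tissue-nonspecific alkaline phosphatase at 20 µM in the single-dose screen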
Target sequence (P05186 whole entry, looked up): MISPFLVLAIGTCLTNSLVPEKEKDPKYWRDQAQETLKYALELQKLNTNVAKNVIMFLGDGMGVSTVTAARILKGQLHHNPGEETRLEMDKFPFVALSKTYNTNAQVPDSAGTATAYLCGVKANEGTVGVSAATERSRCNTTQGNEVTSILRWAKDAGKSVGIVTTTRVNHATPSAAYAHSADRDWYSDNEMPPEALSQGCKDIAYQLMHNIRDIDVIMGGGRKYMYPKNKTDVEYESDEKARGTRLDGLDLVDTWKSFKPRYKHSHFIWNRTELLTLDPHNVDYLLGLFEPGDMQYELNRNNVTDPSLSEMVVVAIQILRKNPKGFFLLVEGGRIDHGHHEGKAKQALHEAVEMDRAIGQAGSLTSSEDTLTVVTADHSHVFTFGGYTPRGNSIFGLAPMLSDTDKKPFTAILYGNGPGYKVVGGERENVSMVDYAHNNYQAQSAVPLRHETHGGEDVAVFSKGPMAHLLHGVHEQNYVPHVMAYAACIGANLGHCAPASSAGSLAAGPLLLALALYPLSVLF
p97 ATPase inh: human p97 ATPase inhibition. P55072. recombinant p97 ATPase, Kinase-Glo ATP luminescence, 3 h. inhibition, % at 8 µM. 0.42% of 220,000 active; in the data active = inhibition above about 15%
DTT redox prof: compounds producing H2O2 with reducing agent – biochemical, NIH compound library profiling, artefact control for MLSCN library redox annotation, primary screen | DTT-dependent redox cycling H2O2, phenol red/HRP absorbance; 100% = 100 µM peroxide control, 0% = buffer | 0.03% of 200,000 active | activation, % at 10 µM | AID 878;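 active = activation of at least 50% relative to the plate's high and low controls in the primary single-dose screen; inactive = activation below 50%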;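 note: compound incubated with DTT at 0.8 mM final as the reducing agent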
TNAP act hi DEA: activators of human TNAP at high phosphate acceptor concentration | activation factor at 20 µM | P05186 | purified TNAP, CDP-star luminescence, 1 M DEA, 30 min; active compounds read high; 0 = EDTA background, 1 = DMSO-only activity | 200,000 tested, under 10 active | AID 1136;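 active = activation factor at least 2 at 20 µM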
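Control set: EDTA negative control, DMSO positive control / Assay system: human TNAP / Quantity: TNAP 1/800 final / Evaluation: TNAP activation factor scaled between EDTA and DMSO control wells / Measured by: luminescent substrate turnover signal / Compound dosing: one dose, 20 µM / Times: 30 min enzyme reaction at room temperature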
PERK inh: blocks human PERK kinase; Q9NZJ5; CHO PERK-DD fusion, SEAP luminescence translation reporter; inhibition, % at 5.6 µM; 0.17% of 220,000 active; AID 1416;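 active = inhibition above the mean inhibition of all tested compounds plus 3 SD, set separately per screening campaign, cut at about 2.9% in these data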;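 note: PERK kinase domain activated by AP20187 dimerizer at 100 nM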
TNAP inh noacc: blocks human TNAP activity with no phosphate acceptor present; purified TNAP, CDP-star luminescence, 30 min; inhibition, % at 20 µM; 0.26% of 200,000 active; P05186;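 active = tissue-nonspecific alkaline phosphatase inhibition above about 50% at 20 µM in the single-dose screen, limit read from the data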
Each line names hits and unclear results; the compound was inactive in the other large screens.

O=C1c2ccccc2C(=O)N1Cc1cnc(N2CCN(c3ccccc3)CC2)s1	none
O=C(COC(=O)c1n[nH]c2ccccc12)NC(=O)NC1CCCC1	none
CC(=O)Nc1cc(-c2ccc(F)cc2)[nH]n1	TNAP inh noacc 90.7
COc1ccc(Cl)cc1NC(=O)CN1CCC(n2nnc3cc(F)ccc32)CC1	none
COc1cc(-c2cc(N3C(=O)Nc4ccccc4N3O)n[nH]2)cc(OC)c1OC	none
Nc1n[nH]c(-c2ccc(Br)cc2)c1Cl	TNAP inh noacc 81.1
O=C(NCc1cccnc1)C1CCC(CNS(=O)(=O)c2cccc3nsnc23)CC1 (stereo not given)	none (no result: TNAP inh hiacc, DTT redox prof, TNAP act hi DEA, TNAP inh noacc)
CCOC(=O)c1cc(-c2ccc3c(c2)OCCO3)n[nH]1	TNAP inh noacc 84.0
COc1ccc(Cn2cnc([N+](=O)[O-])c2)cc1[N+](=O)[O-]	PERK inh 3.1 (no result: TNAP inh hiacc, DTT redox prof, TNAP act hi DEA, TNAP inh noacc)
CCOc1cc(-c2nc(C)c(C(C)=O)n2O)ccc1OCC(=O)Nc1ccccc1	none
O=C(O)c1cc(-c2ccc3c(c2)OCCO3)n[nH]1	TNAP inh noacc 57.6
CN1C=C(C(F)(F)F)C=C/C1=C(\C#N)c1nnc2n1CCCCC2	PERK inh 3.1
CC1CCN(C(=O)COC(=O)c2n[nH]c3ccccc23)CC1	TNAP inh noacc 58.3
COC(=O)c1n[nH]c2ccccc12	TNAP inh noacc 55.3
COC(=O)C1=C(C)Nc2ncnn2C1c1ccc(OCc2ccccc2)cc1 (stereo not given)	none
O=C1Nc2ccccc2N(O)N1c1cc(-c2ccccc2)[nH]n1	TNAP inh noacc 81.2
CSC1=NCCN1C(=O)c1ccc(S(=O)(=O)N(C)C)cc1	p97 ATPase inh 15.0
COc1ccc(OCCC(=O)OCC(=O)Nc2cccc(S(=O)(=O)N3CCOCC3)c2)cc1	PERK inh 3.3
Cc1cc(-c2ccc(Cl)s2)n[nH]1	TNAP inh noacc 55.0
CCC1=NN(C(=O)COc2ccccc2)C(O)(c2ccncc2)C1 (stereo not given)	none
Cc1cc(-c2cccs2)n[nH]1	none
NS(=O)(=O)c1ccc(CNC(=O)/C=C/c2c(F)cccc2Cl)cc1	none
CCN(CC)c1ccc(N2C(=O)/C(=C/c3cccs3)SC2=S)cc1	none
CCOC(=O)C1=NN(C(=O)COc2ccccc2)C(O)(c2ccc(Br)cc2)C1 (stereo not given)	TNAP inh noacc 50.7
CCN(CC(=O)Nc1c(C(=O)OC)[nH]c2ccc(C)cc12)c1ccc2c(c1)OCO2	none
COCCNC(=O)c1n[nH]c2ccccc12	none
N#C/C(=C\c1coc2ccc(O)cc2c1=O)C(=O)Nc1nc2ccccc2s1	p97 ATPase inh 43.2 (no result: TNAP inh hiacc, DTT redox prof, TNAP act hi DEA, TNAP inh noacc)
O=C(CSc1nnc2ccccn12)Nc1ccccc1C(=O)O	none
Cc1ccc(S(=O)(=O)N/N=C/c2ccc(O)c(O)c2)cc1[N+](=O)[O-]	TNAP inh noacc 67.1
CCOc1ccc(Nc2nc(NCCN3CCOCC3)nc(OC)n2)cc1	p97 ATPase inh 14.6
CC(c1nc2ccccc2c(=O)[nH]1)N1CCN(C)CC1 (stereo not given)	none
C=CCNC(=S)/C(=C(\[O-])c1ccc(Cl)cc1)[n+]1ccccc1	p97 ATPase inh 14.7 (no result: TNAP inh hiacc, DTT redox prof, TNAP act hi DEA, TNAP inh noacc)
CCN(CC)c1ccc(N2C(=O)CSC2=S)cc1	TNAP inh noacc 57.0
Cc1cc(C)cc(NC(=O)c2cc(C)n(Cc3cccs3)c2C)c1	none (no result: TNAP inh hiacc, DTT redox prof, TNAP act hi DEA, TNAP inh noacc)
COc1ccc(Cc2nnc(Nc3c(C)cccc3C)o2)cc1OC	none (no result: TNAP inh hiacc, DTT redox prof, TNAP act hi DEA, TNAP inh noacc)
O=C(OCC(=O)N1CCCCCC1)c1n[nH]c(=O)c2ccccc12	none
Nc1nc(-c2ccc(Cl)cc2)nnc1-c1ccc(Br)cc1	none
COc1ccc(-c2cc(N3C(=O)Nc4ccccc4N3O)n[nH]2)cc1	TNAP inh noacc 75.4
CCC1CCCCN1C(=O)COC(=O)c1n[nH]c2ccccc12 (stereo not given)	TNAP inh noacc 56.4
Cc1n[nH]c(C)c1S(=O)(=O)N1CCN(c2ccccn2)CC1	TNAP inh noacc 58.9
COc1ccc(Cn2cccc(NC(=O)Nc3cccc(OC)c3)c2=O)cc1	none (no result: TNAP inh hiacc, DTT redox prof, TNAP act hi DEA, TNAP inh noacc)
CC(C)(C)OC(=O)NNC(=O)c1cccs1	none
Cc1ccc(C)c(NC2=NS(=O)(=O)c3ccccc32)c1	none
O=C(O)c1cccnc1SCc1cn2cc(Cl)ccc2n1	PERK inh 3.0 (no result: TNAP inh hiacc, DTT redox prof, TNAP act hi DEA, TNAP inh noacc)
CCOc1ccccc1CNC(=O)C1CCN(C(=O)c2sccc2-n2cccc2)CC1	none
COc1cccc(CN2CCNC(=O)C2CC(=O)N(Cc2cnn(C)c2)C(C)C)c1 (stereo not given)	none
Clc1ccc(Nc2nc(NCCN3CCOCC3)nc(N3CCOCC3)n2)cc1	none
O=C(O)c1ccccc1SCc1cn2cc(Cl)ccc2n1	none
CCN(CC)S(=O)(=O)c1ccc(NC(=O)Cc2cccs2)cc1	none
CN=C1SC(CC(=O)Nc2cccc(C(F)(F)F)c2)C(=O)N1C (stereo not given)	none
O=C1CC(c2ccccc2)CC2=C1C=Nc1ccccc1N2 (stereo not given)	none
Cc1ccc(S(=O)(=O)N/N=C/c2ccccc2O)cc1[N+](=O)[O-]	none
Cc1ccc(NC(=O)Cn2cccc2)cc1Cl	PERK inh 2.9
Cn1c(NC(=O)c2cccnc2)nc2ccccc21	TNAP inh noacc 68.7
Cn1c(=O)cc(C(=O)N/N=C/c2ccc(Cl)cc2)[nH]c1=O	PERK inh 2.9 (no result: TNAP inh hiacc, DTT redox prof, TNAP act hi DEA, TNAP inh noacc)
Cc1cc(C)c(NC2=NS(=O)(=O)c3ccccc32)c(C)c1	PERK inh 3.6
CC(C)N(C(=O)COC(=O)c1cccc(C(=O)OCC(=O)N(C(C)C)C(C)C)n1)C(C)C	none
O=Cc1cn[nH]c1-c1ccccc1	TNAP inh noacc 74.9
Cc1ccc(NC(=O)Cn2cccc2)cc1C	none
C/C(O)=C(\C#N)c1nnc2n1CCCCC2	none
O=C(CN1CCc2ccccc21)NN1CC(=O)N(c2ccc(Cl)cc2)CC1=O	none (no result: TNAP inh hiacc, DTT redox prof, TNAP act hi DEA, TNAP inh noacc)
CC(C)C(=O)Nc1nnc(CCN2CCOCC2)s1	none
CCOC(=O)c1cc(-c2ccc(OC)cc2)n[nH]1	none (no result: TNAP inh hiacc, DTT redox prof, TNAP act hi DEA, TNAP inh noacc)
CN(Cc1cccs1)C(=O)CSc1nnnn1C	none
O=C1/C(=C/c2ccc(F)cc2)SC(=S)N1Nc1ncc(C(F)(F)F)cc1Cl	p97 ATPase inh 19.0
O=C(CSc1nccc(=O)[nH]1)c1ccccc1Br	none
O=[N+]([O-])c1cn(Cc2ccc(Cl)cc2)cn1	none
Nc1c(C(=O)N/N=C/c2cccnc2)oc2nc(-c3ccccc3)cc(-c3ccco3)c12	p97 ATPase inh 14.6 (no result: TNAP inh hiacc, DTT redox prof, TNAP act hi DEA, TNAP inh noacc)
COc1cc(C2C3=C(CC(C)(C)CC3=O)OC(N)=C2[N+](=O)[O-])ccc1O (stereo not given)	none
Cc1ccnc(NC(NC(=O)C(C)C)(C(F)(F)F)C(F)(F)F)c1	none
Cc1cc(C)nc(-n2nc(C)c(C3(O)C(=O)Nc4ccccc43)c2N)n1 (stereo not given)	none
CN=C1SC(CC(=O)Nc2ccccc2F)C(=O)N1C (stereo not given)	PERK inh 4.4
